Laboratory results taken from ChEMBL document CHEMBL4613285 (ACS Med Chem Lett, 2020).
Active and inactive are the calls of the source. No cut-off for these calls is given here.

Legend:
[1] = Ratio of drug level in brain to plasma in CD-1 mouse at 3 mg/kg, iv measured after 8 mins; format: ADME, organism-based; conditions: brain and plasma, read-out: BPR
Procedure, shortened: (§1)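 Male CD1 mice (n=2) dosed IV at 3 mg/kg; brain and plasma sampled at 8 and 60 min; values reported as mean ± standard error.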

[2] = target: T1, Protein deacetylase HDAC6 (Mus musculus, UniProt Q9Z2V5); experiment: Inhibition of HDAC6 in mouse N2A cells assessed as increase in alpha tubulin acetylation; format: cell-based
T1 sequence (Q9Z2V5 whole entry): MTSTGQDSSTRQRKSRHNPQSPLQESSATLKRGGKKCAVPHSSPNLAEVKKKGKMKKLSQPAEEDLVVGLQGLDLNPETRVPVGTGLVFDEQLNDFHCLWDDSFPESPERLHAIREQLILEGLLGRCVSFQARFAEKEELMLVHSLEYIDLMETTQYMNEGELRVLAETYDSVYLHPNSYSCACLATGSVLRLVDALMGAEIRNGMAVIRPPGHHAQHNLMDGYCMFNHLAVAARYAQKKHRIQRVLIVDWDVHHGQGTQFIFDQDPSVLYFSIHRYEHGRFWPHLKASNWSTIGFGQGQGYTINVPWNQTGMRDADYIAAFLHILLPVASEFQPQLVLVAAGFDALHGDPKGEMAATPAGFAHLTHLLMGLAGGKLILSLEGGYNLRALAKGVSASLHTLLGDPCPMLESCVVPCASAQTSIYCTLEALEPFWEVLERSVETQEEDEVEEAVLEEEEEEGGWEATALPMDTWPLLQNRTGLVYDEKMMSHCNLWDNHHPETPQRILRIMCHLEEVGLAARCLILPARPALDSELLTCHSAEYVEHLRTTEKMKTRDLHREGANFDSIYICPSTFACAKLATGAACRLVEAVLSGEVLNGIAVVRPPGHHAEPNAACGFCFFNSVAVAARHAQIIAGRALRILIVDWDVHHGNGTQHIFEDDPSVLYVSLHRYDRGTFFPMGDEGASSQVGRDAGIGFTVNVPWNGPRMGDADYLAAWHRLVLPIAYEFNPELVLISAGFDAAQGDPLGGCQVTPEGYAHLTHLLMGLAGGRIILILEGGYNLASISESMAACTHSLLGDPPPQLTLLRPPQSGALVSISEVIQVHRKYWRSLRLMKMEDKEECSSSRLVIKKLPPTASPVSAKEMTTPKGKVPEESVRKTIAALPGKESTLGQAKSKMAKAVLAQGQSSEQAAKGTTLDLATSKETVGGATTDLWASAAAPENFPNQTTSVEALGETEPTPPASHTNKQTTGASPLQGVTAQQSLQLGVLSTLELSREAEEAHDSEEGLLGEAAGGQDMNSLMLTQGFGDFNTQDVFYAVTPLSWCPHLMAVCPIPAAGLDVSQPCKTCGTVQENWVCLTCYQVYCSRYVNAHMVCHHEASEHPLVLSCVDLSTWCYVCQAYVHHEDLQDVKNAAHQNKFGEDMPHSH
Procedure, shortened: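 N2a cells; α-tubulin acetylation read out; 10-dose EC50 mode, singlet, 3-fold serial dilutions from 100 μM top concentration.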

[3] = Drug concentration in CD-1 mouse brain at 3 mg/kg, iv measured at 8 mins; format: ADME, organism-based; conditions: read-out: Ct; procedure, shortened: as §1
MDR1 [4] = experiment: Efflux ratio of permeability in MDCK-MDR1 cells; format: ADME, cell-based, Canis lupus familiaris; conditions: dog
[5] = Ratio of drug level in brain to plasma in CD-1 mouse at 3 mg/kg, iv measured after 60 mins; format: ADME, organism-based; conditions: brain and plasma, read-out: BPR; procedure, shortened: as §1
[6] = Drug concentration in CD-1 mouse brain at 3 mg/kg, iv measured at 60 mins; format: ADME, organism-based; conditions: read-out: Ct; procedure, shortened: as §1
[7] = target: T1, Protein deacetylase HDAC6; experiment: Inhibition of HDAC6 in mouse N2A cells; format: cell-based
[8] = Drug concentration in CD-1 mouse plasma at 3 mg/kg, iv measured at 8 mins; format: ADME, organism-based; procedure, shortened: as §1
[9] = Drug concentration in CD-1 mouse plasma at 3 mg/kg, iv measured at 60 mins; format: ADME, organism-based; procedure, shortened: as §1
Histone deacetylase 1 = Histone deacetylase 1 (Mus musculus, UniProt O09106); experiment: Inhibition of HDAC1 in mouse N2A cells; format: cell-based
Sequence of Histone deacetylase 1 (O09106 whole entry): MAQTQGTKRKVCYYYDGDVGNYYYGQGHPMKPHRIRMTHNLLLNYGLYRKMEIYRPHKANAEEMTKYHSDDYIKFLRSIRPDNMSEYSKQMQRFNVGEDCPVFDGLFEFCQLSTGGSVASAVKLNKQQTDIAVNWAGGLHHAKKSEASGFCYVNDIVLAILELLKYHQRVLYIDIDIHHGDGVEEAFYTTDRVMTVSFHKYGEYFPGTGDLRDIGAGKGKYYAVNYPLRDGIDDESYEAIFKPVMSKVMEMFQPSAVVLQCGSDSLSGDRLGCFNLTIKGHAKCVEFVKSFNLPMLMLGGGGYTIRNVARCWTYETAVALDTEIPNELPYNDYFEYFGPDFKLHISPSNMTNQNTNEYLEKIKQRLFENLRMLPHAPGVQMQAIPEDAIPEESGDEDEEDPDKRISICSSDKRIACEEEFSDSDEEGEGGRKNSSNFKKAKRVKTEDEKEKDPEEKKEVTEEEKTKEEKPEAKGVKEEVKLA

[10] = target: T2, Protein deacetylase HDAC6 (Mus musculus) (UniProt Q9Z2V5); experiment: In vivo inhibition of HDAC6 in C57BL/6 mouse cortex assessed as increase in alpha tubulin acetylation at 20 mg/kg, ip administered bid with interval of 4 hrs and measured after 1.5 hrs of last dosage by Western blot analysis; format: functional, organism-based
T2 sequence (whole entry): T1 sequence (Q9Z2V5 whole entry)
Procedure, shortened: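 Adult male C57BL/6 mice got two IP injections of 20 mg/kg, 4 h apart, and were killed 1.5 h after the second. Cortical homogenates were Western blotted (n = 3–4 per group) for acetylated α-tubulin/total tubulin densitometric ratio, normalized to vehicle-treated baseline (100%). Mean and standard deviation are reported; significance versus vehicle at p < 0.05 or p < 0.01.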

Mus musculus = organism: Mus musculus; experiment: Selectivity index, ratio of IC50 for HDAC1 in mouse N2A cells to IC50 for HDAC6 in mouse N2A cells; format: cell-based
[11] = Free drug concentration in mouse brain at 25 mg/kg measured at 8 mins; format: ADME, organism-based; conditions: in vivo
Procedure, shortened: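 Free brain exposure calculated for 25 mg/kg from brain PK at 8 min and brain homogenate binding.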

[12] = Ratio of drug level in brain to plasma in C57BL/6 mouse at 3 mg/kg, iv measured after 8 mins by LC-MS/MS analysis; conditions: brain and plasma
[13] = Half life in CD-1 mouse at 3 mg/kg, iv; format: ADME, organism-based; conditions: in vivo
[14] = Metabolic stability in mouse liver microsomes assessed as half life; format: ADME, Microsome
[15] = Protein binding in mouse brain homogenate; format: ADME, tissue-based; conditions: read-out: PB (converted)
[16] = Oral bioavailability in CD-1 mouse at 30 mg/kg; format: ADME, organism-based; conditions: in vivo
[17] = Protein binding in mouse plasma assessed as unbound fraction measured at initial point; format: ADME, cell-free
Procedure, shortened: (§2)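 Unbound plasma level derived from total concentrations predicted for 10 mg/kg IP using IV PK data, corrected by measured mouse plasma protein binding; given at initial point and 1 h.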

[18] = Metabolic stability in mouse plasma assessed as half life; format: ADME, cell-free
[19] = Initial plasma concentration in CD-1 mouse at 30 mg/kg, po measured at 0 mins; format: ADME, organism-based; conditions: read-out: C0
Procedure, shortened: (§3)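 Plasma PK in male CD1 mice (n=3, mean) after 30 mg/kg oral dosing; formulation 5% DMSO in 10% HP-β-CD in saline, pH adjusted with HCl; C0 and C1h from plasma profile.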

[20] = Plasma concentration in CD-1 mouse at 3 mg/kg, iv measured at 1 hr; format: ADME, organism-based
Procedure, shortened: (§4)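 Plasma PK in male CD1 mice (n=3, mean) after 3 mg/kg IV; vehicle 5% DMSO in 10% HP-β-CD in saline, pH adjusted with HCl; C0, C1h and Vss derived from plasma profile.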

[21] = AUC in CD-1 mouse at 30 mg/kg, po; format: ADME, organism-based; conditions: in vivo
[22] = Volume of distribution at steady state in CD-1 mouse at 3 mg/kg, iv; format: ADME, organism-based; conditions: in vivo; procedure, shortened: as §4
[23] = Plasma concentration in CD-1 mouse at 30 mg/kg, po measured at 1 hr; format: ADME, organism-based; procedure, shortened: as §3
[24] = AUC in CD-1 mouse at 3 mg/kg, iv; format: ADME, organism-based; conditions: in vivo
[25] = Protein binding in mouse plasma assessed as unbound fraction measured at 1 hr; format: ADME, cell-free; procedure, shortened: as §2
[26] = Half life in CD-1 mouse at 30 mg/kg, po; format: ADME, organism-based; conditions: in vivo
[27] = Protein binding in mouse plasma; format: ADME, cell-free; conditions: read-out: PPB (converted)
[28] = Metabolic stability in mouse Hepatocyte assessed as half life; format: ADME, cell-based; conditions: hepatocytes
[29] = Initial plasma concentration in CD-1 mouse at 3 mg/kg, iv measured at 0 mins; format: ADME, organism-based; procedure, shortened: as §4
MDR1 [30] = experiment: Efflux ratio of apparent permeability from basolateral to apical over apical to basolateral side in MDCK-MDR1 cells incubated for 2 hrs by LC-MS/MS analysis; conditions: dog

Structure (SMILES)	Kp at 8 min [1]	EC50 [2] [nM]	concentration at 8 min [3] [ng/g]	efflux ratio (MDR1 [4])	Kp at 1 h [5]	concentration at 1 h [6] [ng/g]	IC50 [7] [nM]	concentration at 8 min [8] [ng/mL]	concentration at 1 h [9] [ng/mL]	IC50 (Histone deacetylase 1) [nM]	Activity [10]	Ratio IC50 (Mus musculus)	further results
O=C(NO)c1ccc(Cn2cccn2)cc1	1.03	932	354	0.51	5.08	30.5	45.5	345	6	6860	Active	150	–
O=C(NO)c1ccc(CN2CCc3ccc(F)cc32)cc1	6.21	250	944	1.05	9.5	7.6	9.7	152	0.8	5540	Active	571	–
CN1CCc2c(c3ccccc3n2Cc2ccc(C(=O)NO)cc2)C1 [TUBASTATIN A]	0.15	145	40.5	9.83	0.86	17.5	4.4	274	20.3	8100	–	–	Drug uptake(free) [11]: 0.1 µM; Kp at 8 min [12]: 0.15; t1/2 [13]: 21 min; half-life [14]: > 60 min; fraction unbound [15]: 0.094; bioavailability [16]: 5.9%; C0(unbound) [17]: 3770 nM; half-life [18]: 30 min; concentration at 0 h [19]: 135 ng/mL; concentration at 1 h [20]: 29.7 ng/mL; AUC [21]: 134 ng·h/mL; Vdss [22]: 4.14 L/kg; concentration at 1 h [23]: 41.9 ng/mL; AUC [24]: 227 ng·h/mL; Cp(f) [25]: 90 nM; half-life [26]: 51.6 min; fraction unbound [27]: 0.34; half-life [28]: > 60 min; C0 at 0 h [29]: 1240 ng/mL; efflux ratio at 2 h (MDR1 [30]): 9.83
